The values below come from ChEMBL document CHEMBL1125780, “Monovalent sialosides that bind tightly to influenza A virus” (J Med Chem, 1991).

Molecules are shown by their SMILES.

For this assay, the target named is Hemagglutinin (Influenza A virus (strain A/X-31 H3N2)) (UniProt P03438). The experiment in a line: Inhibition of influenza A, strain X-31, induced hemagglutinination of chicken erythrocytes. Format: functional. As to conditions: Influenza A virus (A/X-31(H3N2)). A digest of the protocol: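 Binding affinities come from hemagglutination inhibition with adult chicken red blood cells. Each is reported as a relative affinity against methyl α-sialoside (Neu5Acα2Me), whose affinity is set at 1.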
Sequence of Hemagglutinin (Influenza A virus (strain A/X-31 H3N2)) (P03438 whole entry): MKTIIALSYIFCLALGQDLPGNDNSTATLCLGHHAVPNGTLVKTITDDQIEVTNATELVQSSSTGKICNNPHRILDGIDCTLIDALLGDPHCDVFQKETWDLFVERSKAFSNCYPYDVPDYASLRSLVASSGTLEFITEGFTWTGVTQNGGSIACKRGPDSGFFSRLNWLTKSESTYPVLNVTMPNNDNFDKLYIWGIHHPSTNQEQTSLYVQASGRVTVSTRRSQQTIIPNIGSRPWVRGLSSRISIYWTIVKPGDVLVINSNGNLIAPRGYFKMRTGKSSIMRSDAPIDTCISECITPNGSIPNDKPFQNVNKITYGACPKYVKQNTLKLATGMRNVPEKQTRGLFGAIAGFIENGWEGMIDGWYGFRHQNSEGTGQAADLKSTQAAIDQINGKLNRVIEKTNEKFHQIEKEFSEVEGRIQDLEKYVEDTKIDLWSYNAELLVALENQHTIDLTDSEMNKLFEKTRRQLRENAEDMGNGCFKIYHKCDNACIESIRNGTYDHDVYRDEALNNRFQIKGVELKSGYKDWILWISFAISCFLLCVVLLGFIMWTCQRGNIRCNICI

Take `CC(=O)NC1C(O)CC(OCCCCCCC(=O)NCc2cccc3ccccc23)(C(=O)O)OC1[C@H](O)[C@H](O)CO` (some centres undefined): the Relative affinity stood at 64.

For `CC(=O)NC1C(O)CC(OCCCCC(=O)NCc2cccc(C(=O)O)c2)(C(=O)O)OC1[C@H](O)[C@H](O)CO` (some centres undefined), the Relative affinity turned out to be 16.

As for `CC(=O)NC1C(O)CC(OCCCCCCC(=O)NCc2cc3ccccc3c3ccccc23)(C(=O)O)OC1[C@H](O)[C@H](O)CO` (some centres undefined), the Relative affinity is 64.

For `CC(=O)NC1C(O)CC(OCCCCC(=O)NNS(=O)(=O)c2cccc3c(N(C)C)cccc23)(C(=O)O)OC1[C@H](O)[C@H](O)CO` (some centres undefined), the Relative affinity was 4.

Take `CC(=O)NC1C(O)CC(OCCCCC(=O)NCc2cccc3ccccc23)(C(=O)O)OC1[C@H](O)[C@H](O)CO` (some centres undefined): the Relative affinity was 32.

`CC(=O)NC1C(O)CC(OCCCCC(=O)NCc2ccc3ncccc3c2)(C(=O)O)OC1[C@H](O)[C@H](O)CO` (some centres undefined) showed a Relative affinity of 8.

For `CC(=O)NC1C(O)CC(OCCCCC(=O)NCCNC(=O)OCc2ccccc2)(C(=O)O)OC1[C@H](O)[C@H](O)CO` (some centres undefined), the Relative affinity is 4.

`CC(=O)NC1C(O)CC(OCCCCCCC(=O)NCc2ccccc2)(C(=O)O)OC1[C@H](O)[C@H](O)CO` (some centres undefined) gave a Relative affinity of 16.

As for `CC(=O)NC1C(O)CC(OCCCCC(=O)NCc2ccccc2)(C(=O)O)OC1[C@H](O)[C@H](O)CO` (some centres undefined), the Relative affinity amounted to 8.

In the case of `CC(=O)NC1C(O)CC(OCCCCCCCCC(=O)NCc2cccc3ccccc23)(C(=O)O)OC1[C@H](O)[C@H](O)CO` (some centres undefined), the Relative affinity was determined as 16.

Take `CNC(=O)CCCCOC1(C(=O)O)CC(O)C(NC(C)=O)C([C@H](O)[C@H](O)CO)O1` (some centres undefined): the Relative affinity came out at 1.

In the case of `CC(=O)NC1C(O)CC(OCCCCC(=O)NCc2cc3ccccc3c3ccccc23)(C(=O)O)OC1[C@H](O)[C@H](O)CO` (some centres undefined), the Relative affinity came out at 32.

In turn, `CC(=O)NC1C(O)CC(OCCCCCCCCC(=O)NCc2ccccc2)(C(=O)O)OC1[C@H](O)[C@H](O)CO` (some centres undefined) displayed a Relative affinity below 8.

With `CC(=O)NC1C(O)CC(OCCC(=O)NCc2cccc3ccccc23)(C(=O)O)OC1[C@H](O)[C@H](O)CO` (some centres undefined), the Relative affinity came out at 8.
